The source of these data is ChEMBL document CHEMBL2086391, “Structure based molecular design, synthesis and biological evaluation of α-pyrone analogs as anti-HSV agent” (Bioorg Med Chem Lett, 2012).

By inhibition is commonly meant the relative decrease from the control value, in per cent. As a reminder, the EC50 is the concentration needed to bring the measured effect to its halfway point. What is called CC50 is the concentration that lowers cell viability or growth by half.

In brackets after ≈: the same amount, converted by molar mass. Activity calls are given as the source filed them. The calls are words filed in the database; no cut-off is given here.

The subject of series [1] is Human alphaherpesvirus 1. Kind of series: Antiviral activity against HSV-1F ATCC 733 infected in african green monkey Vero cells assessed as inhibition of virus yield at 20 ug/ml after 3 days by MTT assay. In kind it is functional. The conditions noted are these: Human alphaherpesvirus 1, ATCC 733, Vero, 72 h.
For series [2], the system named is Human alphaherpesvirus 1. Put plainly: Antiviral activity against HSV-1F ATCC 733 infected in african green monkey Vero cells assessed as inhibition of virus induced cytopathic effect after 3 days by MTT assay. In kind it is functional, organism-based. Particulars: Human alphaherpesvirus 1, ATCC 733, Vero, 72 h. The method in brief: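 Vero cells seeded at 1.0 × 10^5 cells/ml, held 6 h at 37 °C, 5% CO2, then infected with virus at 0.5 MOI for 1 h. Serial compound concentrations added in triplicate, with 0.1% DMSO and acyclovir controls. MTT read after 3 days at 37 °C. % inhibition taken from test, virus-control and cell-control absorbances. EC50 is 50% inhibition of virus-induced CPE; experiment repeated three times.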
For orientation: Cytopathic effects are the visible damage that an infection or toxin causes in cultured cells.

Series [3] can be described thus: Cytotoxicity against african green monkey Vero cells after 2 days by MTT assay. In kind it is cell-based. The conditions noted are these: chlorocebus sabaeus. The method in brief: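 Vero cells plated at 1.0 × 10^5 cells/ml and exposed in triplicate to a range of compound concentrations, with 0.1% DMSO as negative control. After 2 days at 37 °C, 5% CO2, MTT added for 4 h. Formazan dissolved in 0.04 N HCl/isopropanol and read at 570 nm (reference 690 nm). % viability taken against media control; CC50 in µg/ml.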
For orientation: Tetrazolium dyes change colour on reduction, which living cells bring about.

Series [4] is described as follows: Selectivity index, ratio of CC50 for african green monkey Vero cells to EC50 for HSV-1F ATCC 733. In kind it is toxicity, cell-based. The conditions noted are these: read-out: Ratio CC50/EC50. The method in brief: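 SI computed as CC50/EC50. CC50 from the 2-day MTT viability assay on Vero cells; EC50 from the 3-day MTT assay of HSV-1 cytopathic effect (MOI 0.5). Both in µg/ml.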

In series [5] the test system is Human immunodeficiency virus. Kind of series: Antiviral activity against HIV infected in human MT4 cells by MTT assay. In kind it is functional, organism-based.
In series [6] the test system is Human herpesvirus 2 strain G. Put plainly: Antiviral activity against HSV-2G ATCC 734 infected in african green monkey Vero cells after 2 to 3 days by plaque reduction assay. In kind it is functional, organism-based. Particulars: Human alphaherpesvirus 2, ATCC 734, Vero. The method in brief:
(§1)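 Vero cells infected at MOI 0.5 (HSV-1 or HSV-2), with serial compound dilutions in EMEM, held 1–2 h at room temperature. Cells then washed and overlaid with methylcellulose. Plaques stained with crystal violet after 2–3 days. Acyclovir and 0.1% DMSO served as controls. EC50 (50% plaque reduction) interpolated from dose-response curves.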
In general terms: In a plaque reduction assay, fewer plaques than in the control indicate reduced infectivity or spread.

For series [7], the system named is Human alphaherpesvirus 1. Kind of series: Antiviral activity against HSV-1F ATCC 733 infected in african green monkey Vero cells after 2 to 3 days by plaque reduction assay. In kind it is functional, organism-based. Particulars: Human alphaherpesvirus 1, ATCC 733, Vero. The method in brief: as §1
A short description of series [8]: Selectivity index, ratio of CC50 for african green monkey Vero cells to EC50 for HSV-1F ATCC 733 by plaque reduction assay. In kind it is toxicity, cell-based. The conditions noted are these: read-out: Ratio CC50/EC50. An outline of the steps:
(§2)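 SI derived from the Vero CC50 (MTT) divided by the plaque-reduction EC50 against the named HSV strain (MOI 0.5, methylcellulose overlay, crystal violet count after 2–3 days).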

Series [9] can be described thus: Selectivity index, ratio of CC50 for african green monkey Vero cells to EC50 for HSV-2G ATCC 734 by plaque reduction assay. In kind it is toxicity, cell-based. The conditions noted are these: read-out: Ratio CC50/EC50. The method in brief:
as §2

Take `Cc1ccc(NC(=O)c2c(N3CCCC3)cc(-c3ccccc3)oc2=O)cc1`: the inhibition at 20 µg/mL in [1] was 62%. Also, in series [2], the EC50 is 20.9 µg/mL (≈ 55.8 µM). In series [3], this compound gave a CC50 at 48 h of 56.5 µg/mL (≈ 151 µM). For the same compound, in [4], the selectivity ratio stood at 2.7. The outcome in series [5] was inactive.
For the compound `Nc1nc2c(ncn2COCCO)c(=O)[nH]1` [ACYCLOVIR], the inhibition at 20 µg/mL in series [1] is 94%. This compound showed a CC50 at 48 h in series [3] of 130 µg/mL (≈ 577 µM). The compound further returned an EC50 in series [6] of 1.8 µg/mL (≈ 7.99 µM).
Consider `O=C(NCCO)c1c(N2CCCC2)cc(-c2ccc(F)cc2)oc1=O`, for which the outcome in series [5] was inactive.
For the compound `O=C(NCCO)c1c(N2CCCCC2)cc(-c2ccccc2)oc1=O`, the inhibition at 20 µg/mL in series [1] turned out to be 89%. For the same compound, the values for the EC50 in series [2], in series [7] and in [6] were 7.4 µg/mL (≈ 21.6 µM), 4.1 µg/mL (≈ 12 µM) and 14.5 µg/mL (≈ 42.3 µM), respectively. The CC50 at 48 h in series [3] stood at 52.5 µg/mL (≈ 153 µM). The results for the selectivity ratio in series [4], in series [8] and in [9] were 7.1, 12.8 and 3.6, respectively. For the same compound, the result in series [5] was inactive.
For the compound `O=C(Nc1ccc(Br)cc1)c1c(N2CCCC2)cc(-c2ccccc2)oc1=O`, in [5], the result was inactive.
The same measure, in the same setting: in the case of `O=C(Nc1ccc(F)cc1)c1c(N2CCCC2)cc(-c2ccccc2)oc1=O` it was “inactive”.
Still for that read-out and setting: in the case of `O=C(NCCO)c1c(N2CCCCC2)cc(-c2ccc(F)cc2)oc1=O` it was “inactive”.
On to `O=C(NCCO)c1c(N2CCCC2)cc(-c2ccccc2)oc1=O`, for which the inhibition at 20 µg/mL in series [1] stood at 70%. Further, the EC50 in series [2] is 9.7 µg/mL (≈ 29.5 µM). The same compound registered a CC50 at 48 h in [3] of 30 µg/mL (≈ 91.4 µM). In series [4], the selectivity ratio turned out to be 3.1. The outcome in [5] was inactive.
For the compound `O=C(Nc1ccc(Cl)cc1)c1c(N2CCCC2)cc(-c2ccccc2)oc1=O`, in [5], the outcome was inactive.
As for `O=C(Nc1ccccc1)c1c(N2CCCC2)cc(-c2ccccc2)oc1=O`, the inhibition at 20 µg/mL in series [1] was found to be 79%. In addition, the EC50 in series [2] worked out at 12.5 µg/mL (≈ 34.7 µM). In addition, the CC50 at 48 h in [3] was 37.5 µg/mL (≈ 104 µM). Also, in series [4], the selectivity ratio worked out at 3. The outcome in series [5] was inactive.
